# Screens (PubChem BioAssay)
# Shown are actives, neighbours in structure and some others; about 2.5% of the full set was active somewhere.
# SENP8 block-1 – inhibitors of human SENP8 protease | AID 2540 | purified SENP8, Z-RLRGG-aminoluciferin cleavage, luminescence | Q96LD8 | hit rate 1.2% among 330,000 | inhibition, % at 10 µM; in the data active means inhibition above about 50%
# Target sequence (Q96LD8 whole entry, looked up): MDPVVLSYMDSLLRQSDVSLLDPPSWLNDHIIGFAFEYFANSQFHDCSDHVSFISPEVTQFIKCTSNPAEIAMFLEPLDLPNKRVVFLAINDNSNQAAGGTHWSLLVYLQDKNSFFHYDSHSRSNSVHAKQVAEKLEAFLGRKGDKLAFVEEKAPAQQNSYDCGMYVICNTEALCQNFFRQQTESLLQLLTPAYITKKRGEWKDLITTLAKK
# SENP6 inh – inhibitors of human SENP6 protease. Recombinant SENP6 catalytic domain, aminoluciferin luminescence. inhibition, % at 10 µM. hit rate 1.8% among 330,000. AID 2599;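 active means inhibition above about 50% at the single tested dose, limit read from the data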;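 further: plate controls were DMSO wells with enzyme for no effect and DMSO wells lacking enzyme for full effect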
# SENP7 block – inhibitors of human SENP7 protease; Q9BQF6; inhibition, % at 5 µM; hit rate 1.5% among 330,000; recombinant SENP7, Z-RLRGG-aminoluciferin luminescence, 40 min;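 active means inhibition above about 50% at the single test dose, limit read from the data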;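 further: plate controls were DMSO with enzyme for no effect and no enzyme buffer wells for full effect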
# Target sequence (Q9BQF6 706-1050 limits assumed): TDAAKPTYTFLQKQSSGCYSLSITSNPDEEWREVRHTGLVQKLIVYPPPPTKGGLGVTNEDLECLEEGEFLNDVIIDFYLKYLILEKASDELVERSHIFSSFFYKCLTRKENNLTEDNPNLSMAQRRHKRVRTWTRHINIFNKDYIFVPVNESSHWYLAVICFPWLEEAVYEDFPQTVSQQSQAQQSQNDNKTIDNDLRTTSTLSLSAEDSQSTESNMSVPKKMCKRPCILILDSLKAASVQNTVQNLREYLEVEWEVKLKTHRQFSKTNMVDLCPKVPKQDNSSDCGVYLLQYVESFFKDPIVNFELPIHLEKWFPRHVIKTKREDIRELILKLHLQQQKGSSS
# SENP1 inh – blocks the human SENP1 SUMO protease catalytic domain; recombinant SENP1 catalytic domain, CyPet-SUMO1-YPet FRET cleavage; inhibition, % at 10 µM; hit rate 0.21% among 360,000;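 active means inhibition at least 30% at 10 µM, raw YFP signal under a set limit, fluorescence ratio 0.5 to 1.5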;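 further: 0% = enzyme with DMSO and 100% = no enzyme wells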
#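 Compound: 10 µM single point, 0.5% DMSO; Test system: hSENP1 catalytic domain, recombinant; Timing: 50 min reaction at room temperature; Technique: FRET, CFP and YFP emission; Control set: no-enzyme wells low, DMSO-plus-enzyme wells high control.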
# SENP8 block-2 – inhibitors of human SENP8 protease. recombinant SENP8, Nedd8 substrate fluorescence. inhibition, % at 20 µM. hit rate 0.64% among 360,000; in the data active means inhibition mostly above about 40%, no sharp cut-off; inactive means mostly below about 27%
# An asterisk follows results filed as active; nt = not tested or not shown.
SMILES,SENP8 block-1,SENP6 inh,SENP7 block,SENP1 inh,SENP8 block-2
Nc1[nH]n2c(=O)c3c(nc2c1N=Nc1ccccc1)CCCC3,3,6,-4,4,53*
NNC(=S)Nc1c(Br)cc(F)cc1Br,3,-5,-5,3,13
CCCc1[nH]n(-c2nc3ccccc3s2)c(=O)c1C=NCCCOC,0,-4,8,1,20
O=C1Nc2ccccc2N(O)N1c1cc(-c2ccccc2Cl)no1,-9,-47,9,2,27
Cc1ccc(Nc2ccc([N+](=O)[O-])ccc2=O)cc1,6,21,7,0,43*
CC(=O)OCC(=O)C1(O)CCC2C3CCC4=CC(=O)CCC4(C)C3(Cl)C(O)CC21C (centres undefined),nt,nt,nt,1,14
Cc1ccccc1C(=O)Nc1nnc(-c2ccco2)s1,44,54*,73*,1,-197
COCc1[nH][nH]c(=O)c1C=Nc1ccccc1,-3,-14,-11,3,20
CC[C@H](C)[C@H](NC(N)=O)C(=O)NCCc1ccc(OC)c(OC)c1,0,-8,-2,0,4
CCOC(=O)C1=NN(C(=O)c2ccc(C)cc2)C(O)(c2ccc(Cl)cc2)C1 (centres undefined),5,-1,-1,31*,20
CCCCCNc1nc(-c2ccccc2)cs1,32,64*,10,nt,nt
S=C1Cc2ccccc2N1,nt,nt,nt,-2,45*
CC1CCN(C(=O)CN2C(=O)C(=O)N(C)C2=O)c2ccccc2S1 (centres undefined),3,-27,6,0,11
CC(C)C[C@@H](CN)NC(=O)c1nc[nH]c1C(=O)N[C@@H](CC(=O)O)C(=O)CNC[C@H](C)NC(=O)c1nc[nH]c1C(=O)N[C@@H](CC(=O)O)C(=O)O,nt,nt,nt,-1,4
O=C(O)c1ccc(N/N=C/c2ccc(-c3ccc(Cl)cc3Cl)o2)cc1,12,22,8,-32,-365
O=C1C2C3C=CC(CC3)C2C(=O)N1/N=C/c1ccc(O)c(O)c1 (centres undefined),-11,-8,4,-1,22
Oc1cc(O)cc(-c2cc3ccc(O)cc3o2)c1,53*,48,25,-1,-255
N#CC(C#N)=C1c2cc(S(=O)(=O)NCCO)ccc2-c2ccc(S(=O)(=O)NCCO)cc21,4,-4,5,33*,24
COc1ccc2c(O)c(-c3c(C)cc(C)cc3C)c(=O)[nH]c2c1,4,11,4,-2,-57
NC(=O)c1ccccc1N/C=C/C(=O)c1ccc(F)cc1,81*,97*,91*,-69,-490
CC(C)n1nnnc1SCC(=O)NC1CCCC1,-9,-6,-6,1,10
Cc1cc2c(cc1C)C(=O)C(Br)=C(N)C2=O,nt,nt,nt,5,79*
CCC(=O)Nc1ccc2nc(C3CC3)n(Cc3ccc(C(C)(C)C)cc3)c(=O)c2c1,71*,86*,91*,0,-17
O=S1(=O)C=C[C@@H](CO)N1Cc1ccc(Br)cc1,nt,nt,nt,3,15
CCN(CC)c1ccc(/C=N/NC(=O)c2ccc3c(c2)OCCO3)cc1,7,-8,0,-65,-446
SMILES,SENP8 block-1,SENP6 inh,SENP7 block,SENP1 inh,SENP8 block-2
O=c1c(Cc2ccc(F)cc2)c(O)ccn1CCCn1ccnc1,-4,10,-4,3,3
C[C@@H]1OC(Nc2ccc(N=Nc3ccccc3)cc2)[C@H](O)[C@H](O)[C@H]1O (some centres undefined),-3,-1,2,1,40*
O=C(COc1ccccc1)NC(=S)Nc1cccc2cc(O)ccc12,9,9,2,0,-10
COC(=O)[C@]12CCCCC=C1N(Cc1cccc3ccccc13)C(=O)[C@H](CC(=O)NCCCN1CCCC1=O)C2,nt,nt,nt,1,20
COC(=O)C[C@H]1CC[C@@H](NC(=O)C2CC2)[C@@H](CO)O1,nt,nt,nt,3,19
COC1=C(N)C(=O)c2nc(C)ccc2C1=O,nt,nt,nt,0,99*
CC1=NN(c2ccc(Cl)cc2)C(=O)C1,-6,11,10,0,14
N/C(=N\OC(=O)c1cc([N+](=O)[O-])ccc1Cl)c1ccccn1,-10,-8,-4,1,7
O=C1c2ccccc2C(=O)c2c(/C=C/N3CCCCC3)ccnc21,nt,nt,nt,8,64*
COC(=O)Nc1nnc(/C=C/c2ccc(OC)cc2)s1,37,59*,-1,-25,-400
O=C(/C=C/c1c(F)cccc1Cl)Nc1nc2ccccc2[nH]1,-28,-27,69*,-2,6
N#C/C(=N/Nc1ccccc1[N+](=O)[O-])C(N)=S,-11,-13,12,3,45*
Cc1[nH]n(-c2ccc(Cl)cc2)c(=O)c1N=Nc1cccnc1,-7,-21,9,0,43*
Cc1ccc(C)c(OCc2ccc(C(=O)Nc3ccc([N+](=O)[O-])cn3)o2)c1,-6,-8,4,-1,11
Cc1ccc(C(=O)NN2C(=O)/C(=C/c3cn(C)c4ccccc34)SC2=S)cc1,nt,nt,nt,-26,42*
CC(C(=O)Nc1ccc(O)cc1C(=O)O)N1C(=O)/C(=C\c2cccs2)SC1=S (centres undefined),18,34,1,-1,62*
CCc1ccc(C(=O)COC(=O)c2ccccc2OC)cc1,82*,89*,91*,1,6
CCCCC[n+]1ccn(C2=C([O-])c3ccccc3C(=O)/C2=N\S(=O)(=O)c2ccccc2)c1,22,25,18,-1,67*
COc1ccc(/C=C2/C(=O)N(c3nc4ccccc4s3)N=C2CSc2ccc(Cl)cc2)cc1,2,1,4,-3,40*
CCOCCCNC(=O)NC(=O)CN1CCN(S(=O)(=O)c2ccc3c(c2)OCCO3)CC1,-5,-25,-3,1,16
CCCCCCC#Cc1ccc2c(c1)COc1c3ccccc3nn1-2,-14,-15,-6,1,10
O=C(O)c1cc(O)c2c(c1)[C@H]([C@H]1c3cc(C(=O)O)cc(O)c3C(=O)c3c(O[C@@H]4O[C@H](CO)[C@@H](O)[C@H](O)[C@H]4O)cccc31)c1cccc(OC3O[C@H](CO)[C@@H](O)[C@H](O)[C@H]3O)c1C2=O (some centres undefined),23,-70,-56,27,10
Cc1ccc(/C=C2\SC(=S)N(CCC(=O)NNS(=O)(=O)c3ccccc3)C2=O)cc1,4,-3,-3,-3,59*
Cc1cccc(N=C/C(C(=O)C(F)(F)F)=C(\O)c2ccco2)c1,28,77*,83*,-63,-135
Cc1cc(-c2ccc(C(=O)O)s2)cnc1N,3,6,15,-10,-397
CN(C)c1ccc(C=C2SC(=S)NC2=O)cc1,nt,nt,nt,-34,39
CCCCC1=CC2=C(c3ccco3)C(=O)C(C)(OC(=O)c3ccc(OC)cc3)C(=O)C2=CN1c1ccccc1 (centres undefined),-2,10,-7,30,18
O=C(Nc1nsc(-c2ccccc2)n1)c1cccs1,37,64*,62*,2,-62
CCOP(=O)(C1=C(O)C(=O)C(C(C)(C)C)=CC1=O)c1ccccc1 (centres undefined),nt,nt,nt,-5,87*
CCOc1ccc2[nH]c(=O)c(C(c3nnnn3CC3CCCO3)N3CCc4ccccc4C3)cc2c1 (centres undefined),3,16,15,10,-197
